# CSN inh: CSN deneddylation inhibition; Purified CSN, SCF-Nedd8-OG deneddylation, fluorescence polarization; Q92905; 360,000 tested, 0.38% active; inhibition, % at 12.5 µM;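 active means pattern-corrected inhibition above about 35%, with an unprinted fluorescence ratio check between 0.5 and 1.5, limit read from the data, passing the limit was not always enough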;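 further: 0% = enzyme with substrate and 100% = substrate without enzyme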
#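 test system = HEK293T-derived human Csn5 enzyme | amount = 0.24 nM Csn5 enzyme, final concentration | medium = Tris/NaCl/DTT buffer, pH 7.5 | schedule = 90 min reaction at room temperature | signal = FP | evaluation = inhibition of Csn5 cleavage, % | compound dosing = single dose of 12.5 µM compound with 0.25% DMSO | probe or stimulus = 10 nM SCFSkp2-Nedd8OG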
# SUMO1 PPI mod: modulators of human SUMO1-mediated protein-protein interactions; P63165; SUMO1 binding to a labelled peptide, TR-FRET, 1 h; inhibition, % at 20 µM; 360,000 tested, 0.33% active; AID 602429; in the data active means inhibition above about 37%
# DNMT1 inh: inhibitors of human DNMT1 | P26358 | DNMT1 molecular beacon, Hinp1I cleavage, fluorescence | inhibition (reported as % activation of signal), % at 10 µM | 360,000 tested, 0.83% active | AID 588458; in the data active means inhibition above about 50%
# LMPTP block: LMPTP (human) inhibition | 360,000 tested, 0.22% active | recombinant LMPTP-A, OMFP fluorogenic substrate, fluorescence intensity | inhibition, % at 20 µM | AID 651560;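 active means compounds that cut the enzyme signal by at least half of the control window in the single-dose screen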;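 further: plate controls were DMSO wells with enzyme plus substrate for no effect and substrate without enzyme for full effect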
#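 Assay system: LMPTP-A enzyme. Input: 0.625 nM LMPTP-A final. Probe or stimulus: 400 µM OMFP. Compound dosing: single 20 µM dose. Schedule: 50 min dark incubation at room temperature. Detection: fluorescence intensity of OMFP turnover product. Read-out: percent inhibition versus substrate-only and uninhibited controls. Benchmarks: no-enzyme low control, uninhibited high control.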
# Scp-1 inhibitor: inhibitors of human Scp-1 phosphatase; Q9GZU7; Recombinant Scp1, phosphopeptide, malachite green phosphate absorbance; inhibition, % at 20 µM; 340,000 tested, 0.88% active;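 active means inhibition above about 50% at 20 µM, limit read from the data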;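 further: plate controls were DMSO wells with enzyme for no effect and wells lacking enzyme for full effect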
#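 Test system – truncated SCP-1 phosphatase (76-261aa) · Reagent – Phosphorylated 17-residue peptide substrate · Incubation – 45 min room-temperature reaction, 5 min colour, 30 min stabiliser · Detection – colorimetric phosphate reagent with accelerator and stabiliser, absorbance at 630 nm · Measure – % inhibition at 20 µM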
# STEP block: inhibitors of human striatal-enriched phosphatase STEP; inhibition, % at 20 µM; AID 588621; P54829; 360,000 tested, 0.25% active; recombinant STEP, OMFP fluorogenic substrate, fluorescence;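 active means inhibition at 20 µM, scaled per plate between control wells, above about 37%, limit read from the data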;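 further: 0% = DMSO with enzyme and substrate and 100% = substrate only without enzyme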
# Target sequence (P54829 whole entry, looked up): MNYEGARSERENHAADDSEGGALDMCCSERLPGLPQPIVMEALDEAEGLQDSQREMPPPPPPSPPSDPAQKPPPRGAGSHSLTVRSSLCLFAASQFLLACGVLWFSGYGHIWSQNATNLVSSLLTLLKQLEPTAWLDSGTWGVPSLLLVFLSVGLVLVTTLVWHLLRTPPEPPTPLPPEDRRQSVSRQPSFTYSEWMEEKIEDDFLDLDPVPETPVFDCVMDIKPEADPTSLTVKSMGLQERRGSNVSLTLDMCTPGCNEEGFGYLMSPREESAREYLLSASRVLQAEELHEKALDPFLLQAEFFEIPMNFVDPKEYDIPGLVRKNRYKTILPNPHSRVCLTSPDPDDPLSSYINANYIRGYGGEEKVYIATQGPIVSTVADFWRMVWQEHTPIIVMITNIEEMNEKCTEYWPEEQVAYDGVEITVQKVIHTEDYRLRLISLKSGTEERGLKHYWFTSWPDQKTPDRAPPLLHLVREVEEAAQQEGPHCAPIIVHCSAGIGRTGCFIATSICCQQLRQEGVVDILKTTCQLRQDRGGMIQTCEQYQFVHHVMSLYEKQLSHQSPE
#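 Also added – OMFP at 25 µM · Test system – STEP tyrosine phosphatase · Technique – FITC-channel fluorescence of OMFP product · Schedule – 20 min at room temperature, dark · Evaluation – control-normalized % inhibition with plate pattern correction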
# An asterisk follows results filed as active; / = not tested or not shown. Shown are actives, neighbours in structure and some others; about 2% of the full set was active somewhere.
SMILES,CSN inh,SUMO1 PPI mod,DNMT1 inh,LMPTP block,Scp-1 inhibitor,STEP block
Cc1nc2ccc(Br)cc2c(=O)n1-c1ccc([N+](=O)[O-])c(C(F)(F)F)c1,-1,-7,-4,1,-7,1
Cc1ccc(N2C(=O)NC(=O)/C(=C/C=C/c3ccco3)C2=O)cc1,31,6,30,0,6,-1
Cc1cc(/C=C2\C(=O)NC(=O)N(c3ccccc3)C2=O)c(C)n1-c1ccc(C(=O)O)c(Cl)c1,8,-3,40,1,40,46*
CN1C(=O)NC(=O)/C(=C/c2ccc([N+](=O)[O-])o2)C1=O,/,/,/,/,62*,/
CCC(C)NC(=O)c1c(N)n(Cc2ccc3c(c2)OCO3)c2nc3ccccc3nc12 (configuration not stated),34,40*,36,8,-5,0
O=C1NCN(c2ccccc2)C12CCN(C(c1ccccc1)c1nnnn1C1CCCC1)CC2 (configuration not stated),0,5,-4,2,/,3
O=c1[nH]c(O)c(C=Nc2ccccc2Oc2ccccc2)c(=O)[nH]1,48*,-4,10,15,-4,0
O=C(CCC(=O)N1CC2C[C@@H](C1)Cn1c2cccc1=O)NCCc1ccccc1,3,2,2,-1,-4,-1
C=CCN1C(=O)NC(=O)/C(=C/c2ccoc2)C1=O,17,5,50*,0,28,1
CN1CCc2cc(O)cc3c2[C@H]1Cc1ccc(O)c(O)c1-3,0,-4,-2,1,-16,2
CCC(C)NC(=O)c1c(N)n(CC2CCCO2)c2nc3ccccc3nc12 (configuration not stated),26,40,3,5,-2,-1
CC(=O)N1CCCSC1=Nc1ccccc1,2,4,2,-2,-7,0
CC1(C)C2([N+](=O)[O-])CN3CN(C2)CC1([N+](=O)[O-])C3,0,39*,6,-1,7,1
CNCC(=O)c1ccccc1,0,0,-3,-2,-1,-2
COC(=O)C1=C(c2ccc(S(C)(=O)=O)cc2)C[C@@H]2CC[C@H]1N2C(=O)NC1CCCCC1,0,1,0,0,-11,-1
O=c1oc2ccccc2c(O)c1[C@H]1c2ccc(O)cc2Oc2c1c(=O)oc1ccccc21,-3,8,1,1,-9,9
Cc1ccsc1C(=O)C1CCCN(Cc2cnc(N3CCOCC3)s2)C1 (configuration not stated),101*,-1,0,1,-6,1
COCCNC(=O)c1c(N)n(Cc2ccco2)c2nc3ccccc3nc12,4,7,-13,2,-10,0
Cc1ccc2c(c1)C1C[N+](C)(CC(=O)c3ccc(Cl)cc3Cl)CCC1N2C(=O)c1ccc(F)cc1 (configuration not stated),-3,-11,7,0,95*,-2
O=C(c1cc(S(=O)(=O)N2CCC3(CC2)OCCO3)ccc1F)N1CCC2(CC1)OCCO2,-1,-2,1,0,-1,-1
Cc1cc2c(C(C)C)c(O)c(O)c(C=O)c2c(O)c1-c1c(C)cc2c(C(C)C)c(O)c(O)c(C=O)c2c1O,14,58*,22,12,/,-4
C[n+]1c(-c2ccccc2)c2cc(N)ccc2c2ccc(N)cc21,-25,46*,61*,81*,-4,6
C=CCn1c(C)c(C=C2C(=O)NC(=O)NC2=O)c2ccccc21,3,-1,-12,0,-8,0
O=[N+]([O-])c1cccc(C2N3CCCN23)c1 (configuration not stated),-2,-8,0,-3,-5,0
COc1ccc(CCn2c(O)c(C=Nc3ccc(NC(C)=O)cc3)c(=O)[nH]c2=O)cc1OC,38*,-3,-2,4,-4,29
SMILES,CSN inh,SUMO1 PPI mod,DNMT1 inh,LMPTP block,Scp-1 inhibitor,STEP block
CC(C)(O)C1C2OC(=O)C1C1(O)CC3OC34C(=O)OC2C14C (configuration not stated),-2,6,0,-1,-9,-3
COc1ccc(OC)c(N2C(=O)NC(=O)/C(=C\c3ccc([N+](=O)[O-])s3)C2=O)c1,6,48*,16,5,3,4
OC(c1ccncc1)(c1ccc(F)cc1)c1ccc(F)cc1,-17,-3,-4,0,0,-1
O=C1NC(=S)NC(=O)C1=Cc1ccc(Br)s1,9,17,57*,10,84*,20
C=C(C)CC1(CC)C(=O)NC(=S)NC1=O,6,2,3,-2,-4,-4
Cc1ccc(-n2c(O)c(C=Nc3ccc(S(=O)(=O)N(C)C)cc3)c(=O)[nH]c2=O)cc1,9,2,1,-1,0,2
CN(C)CCN=Cc1c(O)n(-c2cccc(C(F)(F)F)c2)c(=O)[nH]c1=O,1,-1,-2,-6,-4,-1
CCCCN1C(=O)/C(=C\c2ccco2)C(=O)N(CCc2ccccc2)C1=O,21,7,10,1,-6,2
O=c1[nH]c2ccccc2n1C1CCN(C(CCc2ccccc2)c2nnnn2C2CCCC2)CC1 (configuration not stated),106*,5,-12,6,/,3
CCN(CC)C(=O)c1ccc(NC(=O)c2cccc(S(=O)(=O)N3CCN(Cc4ccccc4)CC3)c2)cc1,-2,4,-1,0,4,2
Nc1ccc2ccc3cccc[n+]3c2c1,-76,-14,109*,39,0,-35
O=C1NC(=O)N(CCNc2ncc(C(F)(F)F)cc2Cl)C(=O)C1Cc1ccc(Cl)cc1 (configuration not stated),1,2,-10,2,-1,1
CCOc1ccc(N2C(=O)/C(=C/c3ccco3)C(=O)NC2=S)cc1,104,114*,49,92*,94*,100*
O=c1c(C=Nc2cccnc2Cl)c(O)n(CCCCl)c(=O)n1C1CCCCC1,49*,2,-2,-1,-7,-2
O=C(O)c1cccc2c1NC(c1cccc([N+](=O)[O-])c1)C1CC(Sc3ccccc3[N+](=O)[O-])C(Cl)C21 (configuration not stated),0,41*,85*,36,1,8
O=C(O)Cn1cc(/C=C2\C(=O)NC(=O)N(Cc3ccco3)C2=O)c2ccccc21,34,27,90*,5,53*,7
CSc1nc(N)c(N=Nc2ccc([As](=O)(O)O)cc2)c(=O)[nH]1,4,39*,18,43,16,0
O=c1[nH]c2ccccc2n1C1CCN(Cc2ccc(-c3[nH]c4cc5ncnc5cc4nc3-c3ccccc3)cc2)CC1,-3,-4,/,84*,/,/
O=c1c(C=NCc2cccs2)c(O)n(C2CCCCC2)c(=O)n1C1CCCCC1,-2,-2,3,3,-11,-2
CN1CCc2cc3c(c4c2C1Cc1ccccc1-4)OCO3 (configuration not stated),-46,-10,59*,9,5,2
O=c1[nH]c2ccccc2n1C1CCN(C(c2cccc3ccccc23)c2nnnn2Cc2ccccc2)CC1 (configuration not stated),1,9,-23,5,/,3

# Bioassay records (PubChem BioAssay)
